Assay results taken from ChEMBL document CHEMBL1147501, “Synthesis and nicotinic acetylcholine receptor binding affinities of 2- and 3-isoxazolyl-8-azabicyclo[3.2.1]octanes” (Bioorg Med Chem Lett, 2004).

Legend:
[1] = Inhibition of [3H]-cytisine binding to neuronal nicotinic acetylcholine receptor of rat brain
Outline: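 Test compounds run as oxalate salts. Ki values are reported as mean ± SEM of three independent experiments, each performed in triplicate.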

[2] = molecular target: Neuronal acetylcholine receptor (Rattus norvegicus) (UniProt P04757+P09483+P12389+P12390+P12392+P43144+Q9JLB5+P12391+P43143+P20420+Q05941); experiment: Percent Inhibition of [3H]cytisine binding at neuronal nicotinic acetylcholine receptor in rat brain at 100 uM; type: tissue-based

Row | Structure (SMILES) | Ki [1] [µM] | inhibition [2] [%]
1 | Cc1cc(C2CC3CCC(C2)N3)on1 (stereo in doubt; 15a) | 18 | 
2 | Cc1cc(C2CC3CCC(C2)N3C)on1 (configuration not stated) | 0.194 | 40
3 | Clc1ccc(C2CC3CC[C@@H]2N3)cn1 (some centres not stated) | 0.00079 | 
4 | CN1CCC[C@H]1c1ccccc1 | 0.008 | 
5 | Cc1cc(C2CCC3CC[C@@H]2N3)on1 (some centres not stated) | 0.003 | 
6 | Clc1ccc([C@H]2CCC3CCC2N3)cn1 (some centres not stated) | 0.00104 | 
7 | Cc1cc(C2=CC3CCC(C2)N3)on1 (configuration not stated) | 0.32 | 
8 | Cc1cc(C2=CC3CCC(C2)N3C)on1 (configuration not stated) | 0.72 | 
9 | Cc1cc([C@@H]2CCC3CCC2N3)on1 (some centres not stated) | 26 | 
10 | Cc1cc(C2CC[C@H]3CCC2N3C)on1 (some centres not stated) | 1.47 | 
11 | Cc1cc(C2CC3CCC(C2)N3)on1 (stereo in doubt; 15b) | 0.148 | 
